Source: PubChem BioAssay AID573 (SRMLSC, 2007)
Out of some 65,000 compounds screened, about 1,400 (2.2%) were called active. The full list was thinned out, with actives kept by preference. Values without a mark were called inactive.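 How the source made its calls: active means growth inhibition at or above a cutoff equal to the mean over every tested compound plus 3 SD (cut at about 60% in these data); inactive means the rest.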

experiment: growth inhibitors of E. coli tolC mutant, primary screen, strain BW25113 ΔtolC::kan, 384-well (AID 573); details: OD615, active compounds read high, screened at 10 µM (by protocol);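 further: growth measured after 20 h incubation at 37 °C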
Method in brief: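 Assay system: tolC-deleted E. coli BW25113. Medium: kanamycin-containing LB broth (50 µg/mL). Dosing: 10 µM final, single dose. Timing: bacterial growth with compound for 20 h at 37 °C. Detection: A615 absorbance measurement. Read-out basis: growth inhibition in percent.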

Going from `N#Cc1nc(COc2ccc(Cl)cc2)oc1N1CCCC1` to `COc1ccc2nc(N3CCCC(O)C3)c(C#N)cc2c1` (configuration not stated), the growth inhibition falls from 7.84% to 5.39%.

First: N#CCCN1CCN(S(=O)(=O)c2ccc(S(=O)(=O)NC3CCCCC3)cc2)CC1
Second: O=C(NCCCN1CCCCCC1)C1CC(=O)N(C2CCCC2)C1 (configuration not stated)
The growth inhibition of the first is higher: -0.61% for the first, -11.7% for the second.

Compared with `Cc1cc(NC(=O)CN2CCC(O)(c3cccc(F)c3)CC2)no1`, `O=C(Nc1ccccc1N1CCN(c2ccccc2)CC1)c1cccc(F)c1` is higher in growth inhibition: -18.6% for the first, 17.8% for the second.

Compared with `O=C(Cn1nnc(-c2ccc3c(c2)OCO3)n1)NCc1ccco1`, `O=C(NCc1ccco1)c1sc2cccc(F)c2c1Cl` is lower in growth inhibition: 7.12% for the first, -1.49% for the second.

Compared with `O=C(NCCCCO)C(F)(F)C(F)(F)C(F)(F)C(=O)NCCCCO`, `Cc1oc(-c2ccccc2F)nc1CS(=O)(=O)CC(=O)NCCCN(C)C1CCCCC1` is higher in growth inhibition: -11% for the first, -1.97% for the second.

Compared with `CCOCC(=O)Nc1sc2c(c1C(=O)OCC)CCCC2`, `CCOC(=O)c1c(NC(=O)CSc2nnc(CN3CCOCC3)n2C)sc2c1CCCC2` is lower in growth inhibition: 42.8% for the first, 5.6% for the second.

Going from `CC1(C)CC(=O)c2cc(OCC(=O)NCC3CCCO3)ccc2O1` (configuration not stated) to `Cc1c(C(=O)N2CCOCC2)[nH]c2ccc(OCc3ccccc3)cc12`, the growth inhibition rises from -5% to 1.84%.

Compared with `COc1cc(OC)cc(C(=O)Nc2ccc(-c3nc4ccccc4o3)c(O)c2)c1`, `COc1ccc(-c2nc(CS(=O)CC(=O)N3CCc4ccccc4C3)c(C)o2)cc1` (configuration not stated) is lower in growth inhibition: 19.7% for the first, 3.93% for the second.

First: Cc1nc2nc(COc3ccccc3)[nH]n2c(=O)c1C
Second: Cc1nc(SC(C)C)[nH]c(=O)c1Cc1ccccc1
The growth inhibition of the first is higher: 11.6% for the first, 0% for the second.

Going from `CCOc1ccccc1NC(=O)C1CCN(S(=O)(=O)c2c(C)nn(C)c2C)CC1` to `Cc1ccccc1OCC(=O)Nc1ccc(N2CCN(C(=O)C(C)C)CC2)c(Cl)c1`, the growth inhibition rises from -6.48% to 42.8%.

Compared with `COc1ccc(-n2c(SCC(=O)OC(C)C)nnc2-c2ccccn2)cc1`, `COc1ccc(N2CCN(Cc3cc(=O)oc4ccc5ccccc5c34)CC2)cc1` is higher in growth inhibition: 4.58% for the first, 11.6% for the second.

Compared with `Nc1nonc1-c1nc2ccccc2n1Cc1ccc(F)cc1`, `Cc1cccc2nc(CNc3ccc(F)cc3)cn12` is higher in growth inhibition: -8.77% for the first, 4.83% for the second.

Going from `O=c1c(-c2ccccc2)coc2c(CN3CCOCC3)c(O)ccc12` to `CCOC(=O)C1C(=O)NC(N2CCN(c3ccccc3)CC2)=NC1c1ccco1` (configuration not stated), the growth inhibition rises from -9.34% to -7.5%.

Compared with `O=C(O)c1ccc(NS(=O)(=O)c2cccc3nsnc23)cc1`, `CCOc1ccc2nc(NCCNS(=O)(=O)c3ccccc3)c(C#N)cc2c1` is higher in growth inhibition: -25% for the first, -0.48% for the second.

First: COc1cc(-c2noc(C3CCCN(S(=O)(=O)c4cccc(Cl)c4)C3)n2)cc(OC)c1OC (configuration not stated)
Second: CS(=O)(=O)N(CC(=O)N1CCN(c2cccc(Cl)c2)CC1)c1ccccc1
The growth inhibition of the first is higher: 35.2% for the first, 1.41% for the second.

Compared with `O=C(Nc1ccccc1N1CCCCC1)c1ccc2nccnc2c1`, `O=C(Nc1ccccc1F)C1C2C=CC3(O2)C1C(=O)N(c1cccnc1)C3C(=O)NC1CCCCC1` (configuration not stated) is lower in growth inhibition: 28.8% for the first, -12.5% for the second.

Going from `CCCc1cc(=O)[nH]c(SCc2ccc(C#N)cc2)n1` to `COc1ccc(CCNC(=O)c2ccco2)cc1`, the growth inhibition falls from 14.9% to -4.03%.

First: CCCCC(=O)N(c1ccc(OC)cc1)C1C=CS(=O)(=O)C1 (configuration not stated)
Second: CCOc1ccc(S(=O)(=O)n2ccnc2)c2ccccc12
The growth inhibition of the first is lower: -9.87% for the first, 3.73% for the second.

Going from `Fc1ccccc1C(c1nnnn1Cc1ccc2c(c1)OCO2)N1CCN(Cc2ccccc2)CC1` (configuration not stated) to `CCC(C)(C)n1nnnc1C(c1cccs1)N1CCN(Cc2ccccc2)CC1` (configuration not stated), the growth inhibition falls from 20.4% to 4.31%.

For `CC1CCN(c2oc(-c3ccccc3F)nc2C#N)CC1`, the growth inhibition was 71.3% (active).
With `CCOC(=O)c1c(NC(=O)CSc2nnc(C)c(=O)[nH]2)sc2c1CCC2` the growth inhibition was 66.5% (active).
For `Cc1nc2nc(COc3ccccc3)[nH]n2c(=O)c1Cc1ccccc1`, the growth inhibition was 100% (active).
For `CCOC(=O)c1c(CN2CCOCC2)n(-c2ccccc2)c2ccc(O)cc12`, the growth inhibition was 65.2% (active).
For `O=C(Nc1ccccc1N1CCCCC1)c1cccc(F)c1`, the growth inhibition was 100% (active).
In the case of `CCOc1ccc2nc(N3CCCN(C(=O)Nc4ccccc4C)CC3)c(C#N)cc2c1`, the growth inhibition was 62.3% (active).
With `Cc1ccccc1-c1nc(CS(=O)(=O)CC(=O)N2CCc3ccccc3C2)c(C)o1` the growth inhibition was 63% (active).
In the case of `Fc1ccc(Cn2nnnc2C(c2cccs2)N2CCCCCC2)cc1` (configuration not stated), the growth inhibition was 85.7% (active).
In the case of `CCOC(=O)C1C(=O)C=C(c2ccc(OC)cc2)CC1c1ccco1` (configuration not stated), the growth inhibition was 85.4% (active).
